DAGLB inh = DAGLB lipase inhibitors, primary screen, biochemical, fluorescence, HTS; actives 0.059% (n = 340,000); HEK293T DAGLB membrane lysate, EnzChek fluorogenic substrate; inhibition, % at 5.17 µM; in the data active means inhibition above about 34%
LEDGF integ inh = blockers of LEDGF/p75-dependent integrase strand transfer – biochemical, TR-FRET, high throughput, primary screen; TR-FRET IN-LEDGF/p75 DNA integration, Eu/Cy5; HIV-1 integrase (with human LEDGF/p75); inhibition, % at 3.7 µM; actives 0.64% (n = 370,000);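 active means inhibition above the screen-wide mean plus 3 SD, cut at about 13% in these data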;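 further: signal is the Cy5 over europium emission ratio at 671 and 618 nm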
ABHD4 inh = ABHD4 inhibitors, primary screen, biochemical, fluorescence polarization, mouse; (Lyso)-N-acylphosphatidylethanolamine lipase (Mus musculus), Q8VD66; purified mABHD4, FP-Rh probe fluorescence polarization; inhibition, % at 8.92 µM; actives 0.54% (n = 370,000);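 active means inhibition exceeding the mean over every tested compound plus 3 SD, cut at about 30% in these data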
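Doses – 8.92 µM, single dose · Material – wild-type mouse ABHD4 protein · Replication – single well per compound (singlicate) · Measure – percent inhibition of probe binding, normalized to plate controls · Schedule – 45 min compound pre-incubation plus 60 min probe step, 25 °C · Detection – fluorescence polarization with parallel and perpendicular emission, 525/598 nm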
rCAG binder = binders of r(CAG) RNA repeats, primary screen, biochemical, fluorescence | r(CAG) RNA repeat, TO-PRO-1 dye displacement fluorescence | inhibition, % at 3 µM | actives 1.3% (n = 370,000);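 active means inhibition above the plate cutoff, the mean of all test compounds on that plate plus 3 SD, cut at about 35% in these data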;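 further: higher means more dye released from RNA so lower well fluorescence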
PRMT1 FP inh = PRMT1 methyltransferase inhibitors, primary screen, biochemical, fluorescence polarization | Protein arginine N-methyltransferase 1 (Homo sapiens), Q99873 | recombinant PRMT1, activity-based probe fluorescence polarization | inhibition, % at 2.79 µM | actives 1.3% (n = 370,000);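 active means inhibition above about 21% made by adding two undisclosed values, limit read from the data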
Target sequence (Q99873 whole entry, looked up): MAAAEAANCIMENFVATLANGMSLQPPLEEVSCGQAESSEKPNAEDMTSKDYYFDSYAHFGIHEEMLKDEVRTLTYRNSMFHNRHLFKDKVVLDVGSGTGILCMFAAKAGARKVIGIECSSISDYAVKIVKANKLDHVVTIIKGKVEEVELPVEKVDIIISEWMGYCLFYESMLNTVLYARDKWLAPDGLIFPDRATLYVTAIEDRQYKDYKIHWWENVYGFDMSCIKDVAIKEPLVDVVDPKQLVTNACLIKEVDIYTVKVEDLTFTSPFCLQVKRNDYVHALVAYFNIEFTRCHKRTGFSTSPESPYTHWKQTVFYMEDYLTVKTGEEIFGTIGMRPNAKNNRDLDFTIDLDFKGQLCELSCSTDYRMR
HTRA1 inh = HTRA1 serine protease inhibitors, primary screen, biochemical, fluorescence polarization, HTS; recombinant HTRA1, FP-rhodamine activity-based probe; actives 0.5% (n = 340,000); inhibition, % at 5.96 µM; in the data active means inhibition above about 36%
IN multimer act = HIV-1 IN multimer formation enhancers, counter-screen for LEDGF/p75 integration inhibitor project, biochemical, TR-FRET; shares compounds with LEDGF integ inh; TR-FRET HIV-1 integrase multimerization; actives 17% (n = 2,000); AID 1053131, 2014; activation, % at 7.7 µM; in the data active means activation above about 8.9%
TR-FRET interf = TR-FRET optical interference artefacts, confirmation, artefact control for LEDGF/p75-dependent integration inhibitor project, biochemical, HIV-1 IN multimerization; TR-FRET optical interference counterscreen; AID 1053135, 2014; 2,000 tested, under 10 active; inhibition, % at 7.7 µM; shares compounds with LEDGF integ inh;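 active means inhibition above the mean over all tested compounds plus 3 SD, which no compound reached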
LEDGF integ conf = inhibitors of HIV-1 IN-LEDGF/p75 DNA integration, confirmation, biochemical, TR-FRET. shares compounds with LEDGF integ inh. TR-FRET LEDGF/p75-dependent HIV-1 integration. inhibition, % at 3.7 µM. actives 36% (n = 2,000); in the data active means inhibition above about 14%
Large screens that a line does not name were inactive (follow-up assays come after a bar, where shown). In the library only some 3.2% were active in any assay of this set; here they are far more common.

CCN(Cc1ccc(NC(C)=O)cc1)CC1CCCN(CCc2cccc(OC)c2)C1 (configuration not stated)	LEDGF integ inh 63 | IN multimer act inactive | TR-FRET interf inactive | LEDGF integ conf inactive
Cc1nnc(NC(=O)c2ccc(S(=O)(=O)N(C)Cc3ccccc3)cc2)o1	none (no result: LEDGF integ inh, ABHD4 inh, rCAG binder, PRMT1 FP inh)
CCOC(=O)CCCCC(=O)c1[nH]c(=O)[nH]c1CSc1nc(C)cc(=O)[nH]1	LEDGF integ inh 35 | IN multimer act inactive | TR-FRET interf inactive | LEDGF integ conf 49
Cc1ccc(N2NC(=O)/C(=C/c3ccc(-c4ccc(Cl)c(C(=O)O)c4)o3)C2=O)cc1	none
CCOC(=O)CC[C@@H]1CC[C@]2(CCCN(Cc3ccc(OC)cc3)C2)O1	none (no result: DAGLB inh, HTRA1 inh)
C=CCN(CC=C)C(=S)Nc1ccc2nsnc2c1	LEDGF integ inh 58, PRMT1 FP inh 28 | IN multimer act inactive | TR-FRET interf inactive | LEDGF integ conf inactive
Cc1ccc(-c2ccc(=O)n(CC(=O)NCCCN3CCCCC3C)n2)cc1 (configuration not stated)	LEDGF integ inh 24 | IN multimer act inactive | TR-FRET interf inactive | LEDGF integ conf inactive
O=C(NCc1ccco1)c1c2c(nc3ccccc13)CCC2	LEDGF integ inh 27.8 | IN multimer act inactive | TR-FRET interf inactive | LEDGF integ conf 23.6
Cc1ccc2oc(C(=O)N(C)Cc3ccon3)c(C)c2c1	none
COc1ccc(/C=N/Nc2nc(N)cc(Cl)n2)cc1OC	LEDGF integ inh 28 | IN multimer act inactive | TR-FRET interf inactive | LEDGF integ conf inactive
Cc1ccc(NC(=O)CNC(=O)CC23CC4CC(CC(C4)C2)C3)c(O)c1	none
O=C(c1cccc(NS(=O)(=O)c2cccc(F)c2)c1)N1CCCC1	none
NNC(=O)c1oc2nc(-c3ccco3)cc(-c3ccco3)c2c1N	LEDGF integ inh 63.5, PRMT1 FP inh 38.3 (no result: DAGLB inh, HTRA1 inh) | IN multimer act 10.9 | TR-FRET interf inactive | LEDGF integ conf inactive
Cc1[nH]c2ccccc2c1/C=N/Nc1nncn1N	LEDGF integ inh 73.7 | IN multimer act inactive | TR-FRET interf inactive | LEDGF integ conf inactive
Cc1nn(C)c(Cl)c1C(=O)NCC(=O)O	none
Clc1cc2cccnc2c2ncccc12	none
Cc1nnc(SCC(=O)Nc2ccc(Cl)cn2)n1Cc1ccccc1	LEDGF integ inh 16.2 | IN multimer act inactive | TR-FRET interf inactive | LEDGF integ conf inactive
Cc1cccc(C)c1NC(=O)NCCSc1snnc1C	LEDGF integ inh 15 | IN multimer act inactive | TR-FRET interf inactive | LEDGF integ conf inactive
CCN(CC)C(=O)Oc1ccc2c(c1)O/C(=C\c1ccco1)C2=O	none
COc1ccc(CCC(=O)Nc2nccs2)cc1OC	none
Cc1ccc2c(NC(=O)C3CC3)c(C)ccc2n1	none (no result: DAGLB inh, HTRA1 inh)
O=c1cc(-c2ccc(O)cc2)oc2cc(O)c(C3OC(CO)C(O)C(O)C3O)c(O)c12 (configuration not stated)	LEDGF integ inh 21 | IN multimer act 30 | TR-FRET interf inactive | LEDGF integ conf 48
COc1ccc(N(C)C(=O)Nc2ccc3nsnc3c2)cc1	LEDGF integ inh 56 | IN multimer act inactive | TR-FRET interf inactive | LEDGF integ conf inactive
CCOc1ccc2nc(NC(=S)N(C)C)sc2c1	LEDGF integ inh 13.9 | IN multimer act inactive | TR-FRET interf inactive | LEDGF integ conf inactive
CC1CN(C)C(C)C/C1=N/Oc1ccccc1[N+](=O)[O-] (configuration not stated)	LEDGF integ inh 26 | IN multimer act inactive | TR-FRET interf inactive | LEDGF integ conf inactive
Cc1ccc(S(=O)(=O)N2[C@@H](c3ccc(Cl)cc3)C(C(=O)O)=CC[C@H]2c2cccc(C)c2)cc1	none
COCC1CN(CCc2ccc(F)cc2)S(=O)(=O)c2c(F)cccc2O1 (configuration not stated)	LEDGF integ inh 18 (no result: DAGLB inh, HTRA1 inh) | IN multimer act inactive | TR-FRET interf inactive | LEDGF integ conf inactive
CN(CC(=O)Nc1cccc(F)c1)C(=O)CCC1CCCCC1	none
COc1ccc(CCC(=O)OCC(=O)N(C)c2c(N)n(Cc3ccccc3)c(=O)[nH]c2=O)cc1	none
CCNC1=C(Cl)C(=O)c2ccccc2C1=O	none
O=C(CCSc1ccccc1)Nc1nnc(-c2ccccc2)o1	LEDGF integ inh 16 | IN multimer act inactive | TR-FRET interf inactive | LEDGF integ conf inactive
Cc1ccc(CSc2ccc3nnc(-c4cccnc4)n3n2)cc1	LEDGF integ inh 14 | IN multimer act inactive | TR-FRET interf inactive | LEDGF integ conf inactive
O=C1CSc2ccc(S(=O)(=O)NCc3ccc(Cl)cc3)cc2N1	none
O=C(CSc1nc2ccccc2c(=O)n1CCCO)NCc1ccccc1	none
CC1=NN(c2ccc(C)cc2C)C(=O)C1C(c1ccccc1O)C1C(=O)N(c2ccc(C)cc2C)N=C1C (configuration not stated)	LEDGF integ inh 29 | IN multimer act inactive | TR-FRET interf inactive | LEDGF integ conf inactive
CC(=O)Nc1ccc(NC2=CC(=O)c3ccccc3C2=O)cc1	none
Cc1c(C(=O)Nc2ccc(N3CCOCC3)cc2)oc2ccccc12	none
CCOC(=O)CCCCC(=O)c1[nH]c(=O)[nH]c1CSc1nc(C)cc(C)n1	LEDGF integ inh 26 | IN multimer act inactive | TR-FRET interf inactive | LEDGF integ conf 19
Cc1nc(-c2ccc(S(=O)(=O)Nc3cc(S(=O)(=O)N(C)C)ccc3C)s2)cs1	none
CCc1ccc(OCC(=O)NNC(=S)NC(=O)C2CC2)c(Br)c1	none
O=C(c1ccc2c(c1)N(Cc1ccccc1F)C(=O)c1ccccc1S2)N1CCOCC1	LEDGF integ inh 30 (no result: DAGLB inh, HTRA1 inh) | IN multimer act inactive | TR-FRET interf inactive | LEDGF integ conf inactive
C=C(C)C(=O)Nc1cccc(C2=NOC3(C2)C[C@@H](C(N)=O)N(C(=O)[C@H]2CCC(=O)N2)C3)c1 (some centres not stated)	LEDGF integ inh 28 | IN multimer act inactive | TR-FRET interf inactive | LEDGF integ conf 24
Cc1cccc(NC(=O)C2=C(O)c3ccccc3N(C)S2(=O)=O)c1	none

Screening data: PubChem BioAssay, The Scripps Research Institute Molecular Screening Center
